Results from ChEMBL document CHEMBL1255327, “Carbapenem-resistant Acinetobacter baumannii isolates from Tunisia producing the OXA-58-like carbapenem-hydrolyzing oxacillinase OXA-97” (2008).
≈ marks a conversion by molar mass, not a printed value.

Tests used:
Acinetobacter baumannii [1] = assay: Activity of Acinetobacter baumannii phenotype 1 beta-lactamase assessed per mg of protein at 100 uM
Method in brief: (§1)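 Crude extracts made by sonication from A. baumannii clinical isolates and from E. coli TOP10 recombinants expressing OXA-97 or OXA-58. Specific activity measured against imipenem, meropenem, cephalothin, ceftazidime, oxacillin and benzylpenicillin, each at 100 μM final. Values are means of three independent experiments; standard deviations within 10% of means.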

Acinetobacter baumannii [2] = assay: Activity of Acinetobacter baumannii phenotype 2 beta-lactamase assessed per mg of protein at 100 uM; method in brief: as §1
Acinetobacter baumannii [3] = assay: Activity of Acinetobacter baumannii MAD beta-lactamase assessed per mg of protein at 100 uM; method in brief: as §1
Escherichia coli [4] = assay: Activity of Escherichia coli TOP10 beta-lactamase OXA-58 assessed per mg of protein at 100 uM; method in brief: as §1
Escherichia coli [5] = assay: Activity of Escherichia coli TOP10 beta-lactamase OXA-97 assessed as specific activity per mg of protein at 100 uM; method in brief: as §1
Acinetobacter baumannii [6] = assay: Antibacterial activity against Acinetobacter baumannii phenotype 1 […]; type: functional
Method in brief: (§2)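 Disk diffusion on Mueller-Hinton agar plates with β-lactam and non-β-lactam antibiotic disks, interpreted per CLSI guidelines.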

Acinetobacter baumannii [7] = assay: Antibacterial activity against Acinetobacter baumannii phenotype 1 […] in presence of 4 ug/ml clavulanic acid; type: functional
Acinetobacter baumannii [8] = assay: Antibacterial activity against Acinetobacter baumannii phenotype 2 […]; type: functional; method in brief: as §2
Acinetobacter baumannii [9] = assay: Antibacterial activity against Acinetobacter baumannii phenotype 2 […] in presence of 4 ug/ml clavulanic acid; type: functional
Acinetobacter baumannii [10] = assay: Antibacterial activity against Acinetobacter baumannii MAD […]; type: functional
Acinetobacter baumannii [11] = assay: Antibacterial activity against Acinetobacter baumannii MAD […] in presence of 4 ug/ml clavulanic acid; type: functional
Escherichia coli [12] = assay: Antibacterial activity against Escherichia coli TOP10 harboring pOXA-58; type: functional
Escherichia coli [13] = assay: Antibacterial activity against Escherichia coli TOP10 harboring pOXA-58 in presence of 4 ug/ml clavulanic acid; type: functional
Escherichia coli [14] = assay: Antibacterial activity against Escherichia coli TOP10 harboring pOXA-97; type: functional
Escherichia coli [15] = assay: Antibacterial activity against Escherichia coli TOP10 harboring pOXA-97 in presence of 4 ug/ml clavulanic acid; type: functional
Acinetobacter baumannii [16] = assay: Antibacterial activity against Acinetobacter baumannii CIP7010 by disk diffusion method; type: functional; method in brief: as §2
Acinetobacter baumannii [17] = assay: Antibacterial activity against Acinetobacter baumannii CIP7010 by disk diffusion method in presence of 4 ug/ml clavulanic acid; type: functional
[18] = Antibacterial activity against Escherichia coli DH10B; type: functional, Escherichia coli str. K-12 substr. DH10B
Escherichia coli [19] = assay: Antibacterial activity against Escherichia coli DH10B in presence of 4 ug/ml clavulanic acid; type: functional; conditions: K-12 DH10B
[20] = Antibacterial activity against Escherichia coli DH10B harboring pOXA-97; type: functional, Escherichia coli str. K-12 substr. DH10B
[21] = Antibacterial activity against Escherichia coli DH10B harboring pOXA-97 in presence of 4 ug/ml clavulanic acid; type: functional, Escherichia coli str. K-12 substr. DH10B
Acinetobacter baumannii [22] = assay: Antibacterial activity against Acinetobacter baumannii CIP7010 harboring pOXA-97 by disk diffusion method; type: functional
Method in brief: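 Disk diffusion on Mueller-Hinton agar with β-lactam and non-β-lactam disks, per CLSI guidelines. The strain is an electroporation transformant of recipient CIP7010, with clinical isolates A1 and A2 as plasmid donors, selected on Trypticase soy agar containing 50 μg/ml ticarcillin.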

Compound | Activity (Acinetobacter baumannii [1]) [mU/mg] | Activity (Acinetobacter baumannii [3]) [mU/mg] | Activity (Escherichia coli [4]) [mU/mg] | Activity (Escherichia coli [5]) [mU/mg] | MIC (Acinetobacter baumannii [6]) [µg/mL] | MIC (Acinetobacter baumannii [8]) [µg/mL] | MIC (Acinetobacter baumannii [10]) [µg/mL] | MIC (Escherichia coli [12]) [µg/mL] | MIC (Escherichia coli [14]) [µg/mL] | MIC (Acinetobacter baumannii [16]) [µg/mL] | MIC [18] [µg/mL] | MIC [20] [µg/mL] | MIC (Acinetobacter baumannii [22]) [µg/mL] | further results
CC(=O)OCC1=C(C(=O)O)N2C(=O)[C@@H](NC(=O)Cc3cccs3)[C@H]2SC1 | 20 | 15 | 15 | 20 |  |  |  |  |  |  |  |  |  | Activity (Acinetobacter baumannii [2]): 10 mU/mg
CC1(C)S[C@@H]2[C@H](NC(=O)Cc3ccccc3)C(=O)N2[C@H]1C(=O)O | 220 | 170 | 150 | 220 |  |  |  |  |  |  |  |  |  | Activity (Acinetobacter baumannii [2]): 210 mU/mg
Cc1onc(-c2ccccc2)c1C(=O)N[C@@H]1C(=O)N2[C@@H]1SC(C)(C)[C@@H]2C(=O)O | 230 | 230 | 210 | 220 |  |  |  |  |  |  |  |  |  | 
CC1(C)S[C@@H]2[C@H](NC(=O)[C@H](N)c3ccccc3)C(=O)N2[C@H]1C(=O)O [AMPICILLIN] |  |  |  |  | > 512 | > 512 | > 512 | > 512 | > 512 | > 512 | 4 (≈ 11.4 µM) | > 512 |  | MIC (Acinetobacter baumannii [7]): > 512 µg/mL; MIC (Acinetobacter baumannii [9]): > 512 µg/mL; MIC (Acinetobacter baumannii [11]): > 512 µg/mL; MIC (Escherichia coli [13]): 128 µg/mL; MIC (Escherichia coli [15]): 128 µg/mL; MIC (Acinetobacter baumannii [17]): 512 µg/mL; MIC (Escherichia coli [19]): 4 µg/mL; MIC [21]: 128 µg/mL
C[C@H]1[C@H](NC(=O)/C(=N\OC(C)(C)C(=O)O)c2csc(N)n2)C(=O)N1S(=O)(=O)O [AZTREONAM] |  |  |  |  | 128 (≈ 294 µM) | 128 (≈ 294 µM) | 32 (≈ 73.5 µM) | 0.06 (≈ 0.138 µM) | 0.12 (≈ 0.276 µM) | 64 (≈ 147 µM) | 0.12 (≈ 0.276 µM) | 0.06 (≈ 0.138 µM) | 64 (≈ 147 µM) | 
CO/N=C(\C(=O)N[C@@H]1C(=O)N2C(C(=O)[O-])=C(C[N+]3(C)CCCC3)CS[C@H]12)c1csc(N)n1 [CEFEPIME] |  |  |  |  | 64 (≈ 133 µM) | 256 (≈ 533 µM) | 256 (≈ 533 µM) | 0.06 (≈ 0.125 µM) | 0.06 (≈ 0.125 µM) | 1 (≈ 2.08 µM) | 0.06 (≈ 0.125 µM) | 0.12 (≈ 0.25 µM) | 1 (≈ 2.08 µM) | 
CC(C)(O/N=C(\C(=O)N[C@@H]1C(=O)N2C(C(=O)[O-])=C(C[n+]3ccccc3)CS[C@H]12)c1csc(N)n1)C(=O)O [CEFTAZIDIME] | 1 | 2 | 1.5 | 0.5 | > 512 | > 512 | 128 (≈ 234 µM) | 0.06 (≈ 0.11 µM) | 0.06 (≈ 0.11 µM) | 2 (≈ 3.66 µM) | 0.06 (≈ 0.11 µM) | 0.12 (≈ 0.22 µM) | 2 (≈ 3.66 µM) | 
C[C@@H](O)[C@H]1C(=O)N2C(C(=O)O)=C(SCCNC=N)C[C@H]12 [IMIPENEM ANHYDROUS] | 5.2 | 4.5 | 3 | 4 | 32 (≈ 107 µM) | 16 (≈ 53.4 µM) | 32 (≈ 107 µM) | 2 (≈ 6.68 µM) | 2 (≈ 6.68 µM) | 0.25 (≈ 0.835 µM) | 0.06 (≈ 0.2 µM) | 1 (≈ 3.34 µM) | 2 (≈ 6.68 µM) | 
C[C@@H](O)[C@H]1C(=O)N2C(C(=O)O)=C(S[C@@H]3CN[C@H](C(=O)N(C)C)C3)[C@H](C)[C@H]12 [MEROPENEM] | 1.7 | 1.5 | 1 | 1 | 16 (≈ 41.7 µM) | 16 (≈ 41.7 µM) | > 64 | 0.12 (≈ 0.313 µM) | 0.12 (≈ 0.313 µM) | 0.25 (≈ 0.652 µM) | 0.06 (≈ 0.156 µM) | 0.5 (≈ 1.3 µM) | 2 (≈ 5.22 µM) | 
CC1(C)S[C@@H]2[C@H](NC(=O)[C@H](C(=O)O)c3ccsc3)C(=O)N2[C@H]1C(=O)O [TICARCILLIN] |  |  |  |  | > 512 | 64 (≈ 166 µM) | > 512 | > 512 | > 512 | 4 (≈ 10.4 µM) | 4 (≈ 10.4 µM) | > 512 | > 512 | 
